Only some compounds are listed: those with a hit (about 4.9% of all), similar ones and a draw of the others.
STAT1 blocker – reduces IFN-gamma driven STAT1 reporter signal | inhibition, % at 5.5 µM | 0.35% of 200,000 active | NIH 3T3 STAT1-luciferase reporter, luminescence;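 active = inhibition above a set limit, the mean inhibition across all tested compounds plus 3 SD, cut at about 34% in these data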;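 note: 0% = IFN-gamma with DMSO and 100% = IFN-gamma with 300 µM nifuroxazide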
STAT3 inh – inhibitors of IL-6 induced STAT3 signaling | U3A cells, IL-6 STAT3-luciferase reporter, luminescence; host cell line lacks STAT1 | inhibition, % at 5.5 µM | 0.89% of 190,000 active | AID 862;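 active = inhibition above the mean inhibition across all screened compounds plus 3 SD, cut at about 44% in these data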;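 note: 0% = DMSO only wells and 100% = 100 µM nifuroxazide control wells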
STAT3 act – STAT3 signaling activation | 0.91% of 190,000 active | AID 871 | activation (% of control), % at 5.6 µM | U3A cells, IL-6 STAT3-luciferase reporter, luminescence; 100% = signal with IL-6 EC80 alone;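 active = activation above the screen-wide mean of compound activation plus 3 SD, cut at about 130% in these data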;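 note: 0% = background luminescence of wells with medium and substrate only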
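Material: human STAT1-deficient U3A cells with stable STAT3-luciferase reporter / Probe or stimulus: IL-6 stimulus at 33 ng/mL final / Schedule: 1 h compound pre-exposure, 6 h IL-6 stimulation, 37 °C / Technique: luminescence / Read-out basis: percent of IL-6-only median luminescence / Control set: IL-6-only high control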
APP 5'UTR act – APP 5'UTR luciferase reporter activation. SH-SY5Y APP 5'UTR luciferase reporter, luminescence; zero percent = DMSO vehicle wells. activation, % at 2 µM. 1% of 190,000 active;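 active = activation above a set limit, based on mean plus 3 SD of controls, cut at about 140% in these data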
NF-kB neuron act – compounds increasing NF-kB expression in human neuronal cells | NF-kB reporter expression; stronger effect = higher value | fold change at 12.5 µM | 1.6% of 190,000 active; in the data active = fold change above about 3.3
STAT1 act – activators of IFN-gamma induced STAT1 signaling | NIH 3T3 STAT1-luciferase reporter, luminescence; 100% = IFN-gamma alone, no compound | activation (% of control), % at 5.5 µM | 2.6% of 200,000 active | AID 932;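 active = activation above the screen-wide mean activation plus 3 SD, cut at about 130% in these data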;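 note: raw ratio to IFN-gamma control signal so 100% means no change and 0% no light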
Numbers without * were called inactive; . = no result given.

SMILES	STAT1 blocker	STAT3 inh	STAT3 act	APP 5'UTR act	NF-kB neuron act	STAT1 act
c1cncc(-c2nc(NCc3ccco3)c3ccccc3n2)c1	-4	-26	125	-4	0.8	104
COc1ccc(C(=O)NC(=O)NC2(C(Cl)(Cl)Cl)OCCO2)cc1	-34	20	87	226*	5.1*	128
Cn1ncc2c(N3CCN(c4ccc(Cl)c(Cl)c4)CC3)ncnc21	5	30	79	-4	0.91	93
CCn1cc(Br)c(C(=O)NC(=S)Nc2ccc(C(=O)OC)cc2)n1	0	3	101	3	1.3	100
N#CCC(=O)Nc1ccc(C(F)(F)F)cc1N1CCOCC1	2	4	98	18	1.2	98
CCN(CC)c1ccc(NC(=O)COc2ccc(C#N)cc2)cc1S(=O)(=O)Nc1ccc(OC)cc1	-12	5	104	19	0.74	111
Cc1occc1C(=O)NN=C1C2CC3CC(C2)CC1C3	-61	-18	118	154*	2.5	150*
O=C(COC(=O)c1cccs1)c1ccccc1	-34	0	105	55	4.6*	131*
Oc1sc(C=Nc2ccc(F)cc2)c2ccccc12	-42	-1	103	118	2	138*
CC(=O)NCCCC(=O)NN1C(=S)N(Cc2ccccc2)C(=O)C1CC(=O)Nc1cccc(C)c1 (stereo not drawn)	-6	5	98	14	1.1	106
O=[N+]([O-])c1ccc(N/N=C/c2ccccc2)c(F)c1	-50	-10	104	33	2.3	145*
CN1CCN(NC(=O)CN2C(=O)/C(=C/c3ccccc3Cl)SC2=S)CC1	4	14	94	9	1	96
CCC(=O)NNc1ncnc2ccccc12	2	-35	130	3	1.2	99
Cc1[nH]c2ccccc2c1C(=O)C(=O)NCc1cccs1	-6	12	90	2	1	107
CCSc1nnc(NC(=O)C2Cc3ccccc3CN2S(=O)(=O)CC)s1 (stereo not drawn)	-22	10	93	-1	1.1	120
CCc1nc(Sc2nc(C)cc(C)n2)c2oc3ccccc3c2n1	9	-11	115	.	4.3*	92
COc1cc(/C=N/NC(=O)c2ccccn2)cc2c1OCO2	-32	-6	106	37	0.93	129*
Cc1ccc(N(Cc2cc3cc(C)ccc3[nH]c2=O)S(=O)(=O)c2ccccc2)cc1	-3	-2	104	6	1.1	102
COc1ccccc1OCCC(=O)OCC(=O)c1c(N)n(C)c(=O)n(C)c1=O	0	5	99	9	1	98
O=C(c1ccncc1)c1ccc(NC(=O)c2cccs2)cc1	8	20	85	15	1.8	91
O=C(N/N=C/c1ccccc1Cl)c1[nH]c2ccc(Br)cc2c1-c1ccccc1	-4	-40	135*	-96	4.1*	104
CC(=O)c1cnc2cc(-c3ccc(C)cc3)nn2c1C	-41	2	101	60	6.6*	137*
C(=N\Nc1nc(-c2ccccc2)cs1)/c1cccs1	-54	-14	122	47	7.4*	145*
COc1ccc(-c2c(=O)n(OCc3ccccc3[N+](=O)[O-])c3ccccc3[n+]2[O-])c(OC)c1	4	2	102	-16	0.93	94
CCOc1ccc(/C(O)=C/C(=O)C(=O)Nc2ccc(S(=O)(=O)NC(C)=O)cc2)cc1	-3	14	90	1	1.2	102
SMILES	STAT1 blocker	STAT3 inh	STAT3 act	APP 5'UTR act	NF-kB neuron act	STAT1 act
O=C(COC(=O)c1cccnc1Cl)c1ccc(F)cc1	-28	13	96	8	1.2	126
CC1CCC/C(=C\Nc2ccc(C(=O)O)cc2)C1=O (stereo not drawn)	-56	11	94	139*	3.8*	149*
C(=N\Nc1ncnc2nc[nH]c12)/c1cccs1	-37	22	85	42	1.6	134*
O=C(Cn1cnc2ccccc2c1=O)Nc1ccc2c(c1)OCCO2	-33	0	107	94	1.1	130*
CN(C)C=NC(=O)c1cc(C(=O)c2ccccc2Cl)c[nH]1	-7	1	103	6	1.1	104
O=C(NC1=NCCS1)c1ccc(Br)s1	-41	0	105	117	3.1	138*
Cc1ccc(C(C)C)c(OCC(=O)Nc2ccc(Cl)cn2)c1	26	-5	104	-1	1.1	76
Cc1ccc(C(=O)OCC(=O)c2cc(C)n(CC3CCCO3)c2C)cc1 (stereo not drawn)	-48	-1	105	101	1.1	140*
COc1ccc(C(=O)N=c2sc3c(C)ccc(OC)c3n2C)cc1	-46	2	106	80	3.1	142*
O=S(=O)(NC(=NCCc1ccc(Cl)cc1)c1ccccc1Cl)c1cccs1	-5	-3	107	-1	1.4	103
COCC(C)NC(=O)c1cc(-c2cccc(OC)c2)on1 (stereo not drawn)	-37	16	89	23	1.5	134*
CCOC(=O)C(=CNc1cc(C)ccn1)C(=O)OCC	7	2	99	2	1.1	94
C=CCn1c(COc2ccccc2)nnc1SC(C)C(=O)N/N=C/c1cc(Cl)ccc1O (stereo not drawn)	-7	0	105	-4	3.5*	106
Cn1cc(-c2ccno2)c(C(=O)O)n1	-9	-3	102	9	1.2	108
CCN(CC)S(=O)(=O)c1cc(NC(=O)c2ccc(Br)s2)ccc1C	-41	19	91	34	1.2	138*
COc1cccc(C(=O)Nc2ccccc2)c1	-18	23	83	45	2	117
CN(C)S(=O)(=O)c1cc(NC(=O)[C@H](Cc2ccccc2)N2C(=O)c3ccccc3C2=O)ccc1Cl	-8	-7	107	4	1.1	107
Cc1cc(C(=O)OCC(=O)NCCCN2CCCC2=O)c2ccccc2n1	-3	9	95	-3	0.88	102
O=[N+]([O-])c1ccc(-c2nnc(CNC3CCCC3)o2)cc1	-8	9	102	-4	1.6	105
NC(=S)Nc1nc2ccccc2s1	-40	-55	155*	47	1.4	134*
COc1ccc(C(=O)Nc2ccccc2C(=O)N/N=C/c2cccc3ccccc23)cc1	39*	80*	32	101	4.2*	65
Cc1ccc(S(=O)(=O)C2(C(=O)N3CCN(c4cc(C)ccc4C)CC3)CC2)cc1	9	9	94	15	0.79	91
CCN(C(=O)Cc1c(C(=O)O)[nH]c2ccccc12)c1ccc(OC)cc1	3	3	102	-1	0.99	99
Cc1cccc2c1OCC/C2=N\NC(=O)COc1ccccc1Cl	-33	16	89	6	2	130*
CSc1ccc(/C=N/n2c(C)nnc2C)cc1	11	0	101	-10	1.2	88
N#C/C(=C\c1ccc(N2CCCCC2)o1)C(=O)Nc1cccc(Br)c1	-67	-12	111	170*	1.1	160*
CCc1ccc(S(=O)(=O)/N=C2/C=C(Sc3ncn[nH]3)C(=O)c3ccccc32)cc1	5	-50	139*	-75	0.58	96
